HTR2A ag: agonists of mouse serotonin 5-HT2A receptor (HTR2A) | CHO-K1 mHTR2A beta-arrestin complementation, luminescence; percent of 30 µM serotonin response | activation, % at 7.6 µM | actives 0.66% (n = 360,000);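 active = activation above a run cutoff, the mean activation of all tested compounds plus 3 SD, cut at about 14% in these data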;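 note: 0% = plate median of compound wells and 100% = 30 µM serotonin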
Target sequence (P35363 whole entry, looked up): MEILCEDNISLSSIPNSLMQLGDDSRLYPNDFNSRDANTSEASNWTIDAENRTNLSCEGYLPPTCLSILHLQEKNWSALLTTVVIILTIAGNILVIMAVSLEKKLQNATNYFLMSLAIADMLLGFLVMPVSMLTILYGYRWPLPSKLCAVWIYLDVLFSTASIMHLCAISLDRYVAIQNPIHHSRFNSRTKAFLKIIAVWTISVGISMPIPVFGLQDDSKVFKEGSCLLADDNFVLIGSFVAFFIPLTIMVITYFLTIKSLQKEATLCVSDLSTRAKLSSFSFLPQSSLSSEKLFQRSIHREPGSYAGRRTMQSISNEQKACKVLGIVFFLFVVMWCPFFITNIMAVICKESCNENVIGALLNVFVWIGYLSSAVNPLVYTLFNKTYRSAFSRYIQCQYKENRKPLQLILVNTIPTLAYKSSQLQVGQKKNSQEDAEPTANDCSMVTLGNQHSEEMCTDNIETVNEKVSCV
Calb FLC: C. albicans growth modulation with fluconazole; C. albicans CaCi-2 + fluconazole, Alamar Blue growth, 48 h; growth inhibition, % (test concentration not listed); actives 0.57% (n = 300,000); AID 1979;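 active = growth inhibition above about 58% in most replicates, limit read from the data, passing the limit was not always enough; inconclusive = exactly half the replicates above a set limit; inactive = most replicates below a set limit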;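 note: all wells also contain fluconazole at 8 µg/ml as a sub-toxic cotreatment; 0% = median of DMSO wells and 100% = median of geldanamycin control wells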
MIN6 prolif: inducers of beta-cell replication in MIN6 cells; MIN6 cells proliferation, ATPlite luminescence, 48 h; cells starved in 0.2% serum; 100% = growth in 10% serum; proliferation, % at 10 µM; actives 0.29% (n = 330,000); AID 2380;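 active = compounds whose signal lies at least 3.5 SD above the mean of all wells on their plate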;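 note: 0% = DMSO-treated cells in low-serum medium and 100% = 10% serum control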
SR-BI DiI inh: mouse SR-BI HDL lipid transfer inhibition. Q61009. ldlA[mSR-BI] CHO cells, DiI-HDL uptake fluorescence, 3 h. inhibition, % at 12.5 µM. actives 0.96% (n = 320,000). AID 488896;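 active = mean replicate inhibition of at least 70% and a set share of replicates each scoring 70 or more; inconclusive = meets just one of the two criteria; inactive = fails both criteria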;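 note: 0% = median of neutral control wells and 100% = median of positive control wells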
Ins promoter up: MIN6 insulin promoter up-regulation. AID 1625. z-score at 5 µM. MIN6 insulin promoter-GFP reporter, high-content imaging; active compounds read high. actives 0.3% (n = 190,000);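 active = z-score above 3 at 5 µM with at least 500 cells counted in the well; inconclusive = wells under 500 cells, flagged as cytotoxic or low count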
SR-BI uptake up: enhances SR-BI lipid uptake from DiI-HDL. CHO ldlA[mSR-BI] cells, DiI-HDL uptake fluorescence, 3 h; 100 = double the neutral-control signal. actives 0.096% (n = 320,000). activation, % at 12.5 µM;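 active = mean replicate activation of at least 60% and every replicate at or above 60%; inconclusive = mean or all-replicate condition met, but not both; inactive = mean below 60% and not all replicates reaching 60%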;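 note: 0% = median plate neutral-control signal and 100% = twice that signal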
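Test system: SR-BI-overexpressing, LDLR-lacking CHO cells; Also added: labelled HDL, 10 µg/mL; Measured by: bottom-read cell fluorescence after medium removal, ex 550/em 595 nm; Timing: 3 h uptake period with compound, 37 °C; Buffer or medium: F12, 0.5% BSA, 25 mM HEPES; Doses: single compound concentration, delivered by pin transfer.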
* hit, by the source's call; u = inconclusive; x = no result shown. Shown are actives, neighbours in structure and some others; about 2.4% of the full set was active somewhere.

SMILES	HTR2A ag	Calb FLC	MIN6 prolif	SR-BI DiI inh	Ins promoter up	SR-BI uptake up
Oc1ccc(C[C@H]2CNC(=S)N2CC2CCCN2C[C@H](Cc2ccc(O)cc2)N2C[C@H](Cc3ccccc3)N(CC3CCCCCC3)C2=S)cc1 (some centres not stated)	-10	x	x	-68	x	68*
O=C(NCc1ccc(F)cc1)c1ccc(CS(=O)(=O)Cc2ccccc2F)o1	1	95*	1	-5	0.41	5
O=C(CC1C[C@H](C(=O)N2CCOCC2)[C@@]2(CCC3CCCC3)c3[nH]c4ccccc4c3CCN2C1=O)NCc1cccc(C(F)(F)F)c1 (some centres not stated)	-3	x	x	-107	x	107*
COc1ccccc1CNC(=O)C1CCC(CNS(=O)(=O)c2ccc(C)cc2)CC1 (configuration not stated)	2	6	-2	32	x	-32
CCOC(=O)[C@]12CCC=C1N(Cc1ccc3c(c1)OCO3)C(=O)[C@H](CC(=O)N1CCN(C(=O)c3ccco3)CC1)C2	0	x	x	x	x	x
CCOc1ccc(NC(=O)Cn2c(=O)oc3ccccc32)cc1	9	-2	-3	-11	3.6*	11
O=C(OCc1cn([C@H]2C[C@H](c3ccccc3)N(Cc3cccs3)C[C@@H]2O)nn1)c1ccccc1	0	x	x	x	x	x
Cc1ccc(/C=C(\C#N)C(=O)N2CCCC2)c(C)c1	0	-13	-2	-3	-0.44	3
CC1=NN(c2nc(-c3ccc(C)cc3)cs2)C(=O)C1N=Nc1ccccc1O (configuration not stated)	0	3	-5	152*	0.95	-152
CCOc1ccc(NC(=O)CN(C)C(=O)c2c(C)nn(-c3ccccc3)c2Cl)cc1OCC	-2	x	-2	47	x	-47
N#CC1(NC(=O)CSc2nnc(-c3ccccc3F)o2)CCCCC1	-11	3	-2	-6	x	6
COc1ccc(C2C(=O)c3ccccc3C2=Nc2ccc(Br)cc2)cc1 (configuration not stated)	1	-8	-2	94*	x	-94
COc1ccc(C(=O)Nn2c(SCc3ccc([N+](=O)[O-])cc3)nc3ccccc3c2=O)cc1	-3	-5	-5	2	1	-2
O=C(Nc1cccc2ccccc12)c1ccc([N+](=O)[O-])o1	-2	86*	-5	14	x	-14
COc1ccc(NC(=O)c2cc3c(s2)CCC3)cc1S(=O)(=O)N1CCOCC1	-4	33	-2	70*	x	-70
COc1cccc(NC(=O)c2ccccc2N2C(=O)C3C4C=CC(C4)C3C2=O)c1 (configuration not stated)	2	8	0	-12	x	12
C=C[C@]1(C)C=C2C(=O)[C@@]3(O)OC(=O)[C@@]4(CCCC(C)(C)[C@H]34)[C@@]2(O)CC1	8	x	x	x	x	x
COc1ccc(Cl)cc1NC(=O)C1CCN(C(=O)C2CC(=O)N(c3ccc(C)cc3)C2)CC1 (configuration not stated)	-11	-2	-3	89*	x	-89
Cc1c(Nc2nc3ccccc3nc2NS(=O)(=O)c2cccc(Cl)c2)c(=O)n(-c2ccccc2)n1C	5	24	0	2	0.32	-2
Cn1c(-c2ccsc2)c(-c2cccs2)c2cc(-c3ccc4cc[nH]c4c3)ccc21	1	x	-6	77*	x	-77
O=C(COc1ccccc1)Nc1cccc(-c2nc3cc4ccccc4cc3[nH]2)c1	-2	109*	-6	38	-0.29	-38
CC(CCCN(C)C)C(Cc1ccccc1)c1ccccc1 (configuration not stated)	-10	-8	-2	x	x	x
CCCCCc1ccc(OCCCC[n+]2ccc(C)cc2)c(CCCCC)c1	-1	98*	-6	-18	u	18
Cc1ccc([N+](=O)[O-])cc1NC(=O)C1CCN(S(C)(=O)=O)CC1	-2	-5	1	5	0.59	-5
CN(CC(=O)NCc1ccco1)CC(=O)Nc1cc(S(C)(=O)=O)ccc1Cl	0	x	0	-117	x	u
SMILES	HTR2A ag	Calb FLC	MIN6 prolif	SR-BI DiI inh	Ins promoter up	SR-BI uptake up
CCc1ccc(N2C(=O)c3cc(N4CCOCC4)c([N+](=O)[O-])cc3C2=O)cc1	x	-3	3	x	0.05	x
CC(C)(C)c1ccc(S(=O)(=O)N2CCN(C(=O)C3CCC3)CC2)cc1	0	-4	-3	8	x	-8
COc1ccc(N=C2S/C(=C\c3ccc(OC(C)C(=O)O)c(OC)c3)C(=O)N2CCc2c[nH]c3ccccc23)cc1 (configuration not stated)	0	2	-4	75*	0.48	-75
Cc1ccc(C(=O)C2=C(O)C(=O)N(Cc3ccco3)C2c2cccc(Br)c2)o1 (configuration not stated)	0	u	2	5	x	-5
CCOc1ccccc1NC(=O)Nc1cccc(NC(C)=O)c1	0	0	0	x	-0.45	x
CCc1nc2c(OCc3ccc(OC(F)F)cc3)cccn2c1N(C)C(=O)c1ccc(OC)cc1	0	x	x	x	x	x
COc1ccc(/C(C)=N/NC(=O)CNC(=O)c2cccnc2)cc1	1	-3	-4	1	x	-1
O=C(Nc1ccc(F)cc1)C(c1cccc(F)c1)N1CCN(CC(=O)N2CCCC2)CC1 (configuration not stated)	-2	x	x	x	x	x
COc1cc(SC)ccc1C(=O)OCC(=O)NC1CC1	4	98*	5	-32	-0.46	32
O=C(CN1CSCC1=O)N1CCN(S(=O)(=O)c2ccc(Cl)cc2)CC1	3	x	-1	-35	x	35
COc1ccc(S(=O)(=O)N2CCOCC2)cc1N=Nc1sc(N)nc1-c1ccccc1	3	5	-1	81*	-1.6	-81
Cn1cccc1C(=O)C(=O)Nc1ccccc1	-5	-12	-1	-14	x	14
COc1ccc(-c2oc3ccccc3c2C#Cc2cncn2C)cc1	-8	x	-7	79*	x	-79
COc1cccc(-c2csc(N3CCN(C(=O)Nc4ccc(Cl)cc4)CC3)n2)c1	-2	0	-6	56	x	-56
COc1ccc(C=C(c2ccc(OC)cc2)c2ccc(OC)cc2)cc1	-3	1	-5	72*	0.29	-72
COC(=O)c1cc2ccsc2n1CC(=O)Nc1ccc(N(C)C)cc1	0	-15	-3	57	0.28	-57
O=C(CCN1CCN(c2ccccc2)CC1)Nc1ccc2c(c1)OCO2	13	-26	-2	21	0.04	-21
CCN(CC)S(=O)(=O)c1ccc(N/N=C/c2ccc(O)cc2O)nc1	-3	91*	0	-7	-1.1	7
O=C(CSc1nc2c(cnn2-c2ccc(F)cc2)c(=O)[nH]1)N1CCOCC1	5	x	-1	10	-0.59	-10
COCCOc1ccc(C(F)(F)F)cc1NC(=O)COC(=O)c1cc[n+]([O-])cc1	-10	9	-3	-15	x	15
CCN1C(=O)/C(=C2/Sc3ccccc3N2CC)S/C1=N\c1ncn[nH]1	7	1	1	74*	x	-74
CCCCN1C(=O)/C(=C/C=C2\Oc3ccccc3N2CC)SC1=S	7	17	x	89*	x	-89
Cc1ccc2[nH]c(C)c(/C=N/Nc3nc4ccccc4s3)c2c1	0	1	-5	122*	-2	-122
